# Laboratory results reported in ChEMBL document CHEMBL1132785, “Optimising inhibitors of trypanothione reductase using solid-phase chemistry” (Bioorg Med Chem Lett, 2000).
# Biological target: Trypanothione reductase (Trypanosoma cruzi, UniProt P28593)
# Assay: The compound was evaluated for inhibition of trypanothione reductase enzyme
# Procedure, shortened: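 Substrate oxidised trypanothione at six levels spanning 0.25–5 × Km, with inhibitor at four experimentally chosen concentrations. Each condition run in triplicate. Ki obtained by fitting rates to the noncompetitive inhibition equation v = Vmax[S]/(1+[I]/Ki)/(Km+[S]).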
# Chain of Trypanothione reductase (P28593 whole entry): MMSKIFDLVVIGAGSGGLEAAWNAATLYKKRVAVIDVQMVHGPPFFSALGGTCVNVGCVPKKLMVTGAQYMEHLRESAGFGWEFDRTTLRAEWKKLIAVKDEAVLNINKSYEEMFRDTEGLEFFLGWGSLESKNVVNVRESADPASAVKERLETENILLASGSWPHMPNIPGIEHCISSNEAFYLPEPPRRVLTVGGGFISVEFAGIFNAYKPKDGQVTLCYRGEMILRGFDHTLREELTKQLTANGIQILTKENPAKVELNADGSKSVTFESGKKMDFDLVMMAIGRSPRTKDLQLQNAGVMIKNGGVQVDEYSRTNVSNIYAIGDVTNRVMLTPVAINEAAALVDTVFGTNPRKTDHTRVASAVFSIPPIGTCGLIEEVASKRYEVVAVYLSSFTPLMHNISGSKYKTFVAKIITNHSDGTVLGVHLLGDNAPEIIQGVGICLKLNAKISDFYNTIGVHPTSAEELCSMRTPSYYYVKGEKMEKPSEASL
row,SMILES,Ki
1,COc1ccc2[nH]cc(CC(=O)NCCCNCCCCNCCCNC(=O)Cc3c[nH]c4ccc(OC)cc34)c2c1,280 nM
2,O=C(NCCCCNCCCNC(=O)c1cnc2cc(C(F)(F)F)ccc2c1O)c1cnc2cc(C(F)(F)F)ccc2c1O,850 nM
3,O=C(CCc1c[nH]c2ccccc12)NCCCNCCCCNCCCNC(=O)CCc1c[nH]c2ccccc12,350 nM
4,O=C(Cc1c[nH]c2ccccc12)NCCCNCCCCNCCCNC(=O)Cc1c[nH]c2ccccc12,390 nM
5,O=C(Cc1c[nH]c2ccc(Br)cc12)NCCCNCCCCNCCCNC(=O)Cc1c[nH]c2ccc(Br)cc12,76 nM
6,O=C(CCCc1c[nH]c2ccccc12)NCCCNCCCCNCCCNC(=O)CCCc1c[nH]c2ccccc12,1260 nM
7,O=C(NCCCNCCCCNCCCNC(=O)c1cnc2cc(C(F)(F)F)ccc2c1O)c1cnc2cc(C(F)(F)F)ccc2c1O,750 nM
8,O=C(CCc1ccc(O)c(O)c1)NCCCNCCCCNCCCNC(=O)CCc1ccc(O)c(O)c1 [KUKOAMINE A],1390 nM
